According to paper PMC5689068 (ACS chemical neuroscience, 2016):

How the values were obtained:
naïve rats = details: naïve animals, i.th.; cited from earlier work
SNL rats = details: nerve-injured animals (L5/L6 SNL), i.th., dose-dependent; cited from earlier work
[1] = In vitro stability in human plasma; format: in vitro ADME
Summary of the method: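 Test compound stock (50 mg/mL in water) was diluted 5-fold into lithium-heparin human plasma and incubated at 37 °C. Samples were taken at 1, 2, 4, 6, 12 and 24 h, quenched with EtOH and centrifuged. Supernatant was run on C-18 RP-HPLC (10–90% acetonitrile, 40 min). t1/2 = 0.693/b, where b is the slope of ln(fraction parent remaining) versus time. Three independent experiments.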

[2] = Rat plasma stability of 1 with or without protease inhibitors; format: in vitro ADME; details: t1/2, rat plasma, calculated after a 4 h incubation
Summary of the method: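 Test compound was added to rat plasma together with one protease inhibitor (60 nM bestatin, 100 µM chymostatin, 1 mM PMSF, 10 µM captopril or 1 mM EDTA), with all five combined, or with none. Incubation was at 37 °C after 5-fold dilution of the stock. Parent remaining was measured by RP-HPLC after EtOH quench. t1/2 was calculated after 4 h incubation as 0.693/slope of ln(fraction remaining) versus time.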

BK receptors = experiment: Radioligand competition binding assay with [3H]BK in rat brain membranes; details: pH 6.8, rat brain membranes, 1 nM [3H]BK
[3] = In vitro stability in rat plasma; format: in vitro ADME

CC[C@H](C)[C@H](NC(=O)[C@H](CCCNC(=N)N)NC(=O)[C@H](CC(C)C)NC(=O)[C@@H](N)Cc1ccccc1)C(=O)N[C@@H](CCCNC(=N)N)C(=O)N1CCC[C@H]1C(=O)N[C@@H](CCCCN)C(=O)O [compound 1, H-Phe-Leu-Arg-Ile-Arg-Pro-Lys-OH]
Dyn A-induced hyperalgesia and motor impairments (naïve rats): block Dyn A-induced hyperalgesia and motor impairments | thermal hyperalgesia and mechanical hypersensitivity (SNL rats): reverse thermal hyperalgesia and mechanical hypersensitivity | time to degradation ([1]; human plasma incubation): ≤ 4 h | remaining at 24 h, 10 mg/mL ([1]; human, human plasma): 0% | half-life ([1]; human, plasma): 144 min | half-life ([2]; 60 nM bestatin): 48 min | half-life ([2]; 1 mM EDTA): 48 min | half-life ([2]; 1 mM PMSF): 48 min | log[IC50], BK receptors, [3H]BK (BK receptors): −6.83 ± 0.09 | IC50 (BK receptors; read-out: IC50, BK receptors, [3H]BK): 150 nM | time to complete degradation ([3]; rat plasma incubation): ≤ 4 h | half-life ([3]; rat, plasma, t1/2 in rat plasma, 37 °C, 24 h study): < 60 min | remaining at 24 h, 10 mg/mL ([3]; rat, rat plasma): 0%
